From ChEMBL document CHEMBL2375313, “Synthesis, in vitro antitumor evaluation and DNA-binding study of novel tetrahydroquinolines and some derived tricyclic and tetracyclic ring systems” (Eur J Med Chem, 2013)
Converted amounts (≈) assume the structure as drawn. The source made the active and inactive calls. The calls are words filed in the database; no cut-off is given here.

Experiments:
ACHN = assay: Cytotoxicity against human ACHN cells assessed as growth inhibition at 10 uM after 48 hrs by sulphorhodamine B assay; type: functional; conditions: read-out: GI
Procedure, shortened: (§1)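 NCI-60 one-dose screen per the NCI Drug Evaluation Branch protocol. Cells given a single 10 µM concentration with 48 h continuous exposure. Growth estimated by sulphorhodamine B protein assay. Result expressed as percentage growth inhibition relative to untreated growth.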

MOLT-4 = assay: Cytotoxicity against human MOLT4 cells assessed as growth inhibition at 10 uM after 48 hrs by sulphorhodamine B assay; type: functional; conditions: MOLT-4, 48 h, read-out: GI; procedure, shortened: as §1
CAKI-1 = assay: Cytotoxicity against human Caki1 cells assessed as growth inhibition at 10 uM after 48 hrs by sulphorhodamine B assay; type: functional; conditions: CAKI-1, 48 h, read-out: GI; procedure, shortened: as §1
UO-31 = assay: Cytotoxicity against human UO31 cells assessed as growth inhibition at 10 uM after 48 hrs by sulphorhodamine B assay; type: functional; conditions: UO-31, 48 h, read-out: GI; procedure, shortened: as §1
LOX IMVI = assay: Cytotoxicity against human LOXIMVI cells assessed as growth inhibition at 10 uM after 48 hrs by sulphorhodamine B assay; type: functional; conditions: read-out: GI; procedure, shortened: as §1
UACC-62 = assay: Cytotoxicity against human UACC62 cells assessed as growth inhibition at 10 uM after 48 hrs by sulphorhodamine B assay; type: functional; conditions: UACC-62, 48 h, read-out: GI; procedure, shortened: as §1
[1] = Binding affinity to DNA (unknown origin) at 5 mg/mL by RP-TLC plate analysis
Procedure, shortened: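 Reversed-phase C18 TLC plates pre-developed in methanol/water 8:2. Compound spotted at origin (5 mg/mL in methanol), then DNA (1 mg/mL in water/methanol 8:2) applied at the same spot. Plates developed in the same eluent; DNA located by anisaldehyde spray (blue). Ethidium bromide as positive control.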

K562 = assay: Cytotoxicity against human K562 cells assessed as growth inhibition at 10 uM after 48 hrs by sulphorhodamine B assay; type: functional; conditions: K562, 48 h, read-out: GI; procedure, shortened: as §1
HCT-116 = assay: Cytotoxicity against human HCT116 cells assessed as growth inhibition at 10 uM after 48 hrs by sulphorhodamine B assay; type: functional; conditions: HCT-116, 48 h, read-out: GI; procedure, shortened: as §1
PC-3 = assay: Cytotoxicity against human PC3 cells assessed as growth inhibition at 10 uM after 48 hrs by sulphorhodamine B assay; type: functional; conditions: PC-3, 48 h, read-out: GI; procedure, shortened: as §1
A549 = assay: Cytotoxicity against human A549 cells assessed as growth inhibition at 10 uM after 48 hrs by sulphorhodamine B assay; type: functional; conditions: A549, 48 h, read-out: GI; procedure, shortened: as §1
SNB-75 = assay: Cytotoxicity against human SNB75 cells assessed as growth inhibition at 10 uM after 48 hrs by sulphorhodamine B assay; type: functional; conditions: SNB-75, 48 h, read-out: GI; procedure, shortened: as §1
SNB-19 = assay: Cytotoxicity against human SNB19 cells assessed as growth inhibition at 10 uM after 48 hrs by sulphorhodamine B assay; type: functional; conditions: SNB-19, 48 h, read-out: GI; procedure, shortened: as §1
Hs-578T = assay: Cytotoxicity against human Hs578T cells assessed as growth inhibition at 10 uM after 48 hrs by sulphorhodamine B assay; type: functional; conditions: read-out: GI; procedure, shortened: as §1
IGROV-1 = assay: Cytotoxicity against human IGROV1 cells assessed as growth inhibition at 10 uM after 48 hrs by sulphorhodamine B assay; type: functional; conditions: IGROV-1, 48 h, read-out: GI; procedure, shortened: as §1
SF-268 = assay: Cytotoxicity against human SF268 cells assessed as growth inhibition at 10 uM after 48 hrs by sulphorhodamine B assay; type: functional; conditions: SF-268, 48 h, read-out: GI; procedure, shortened: as §1
NCI-H23 = assay: Cytotoxicity against human NCI-H23 cells assessed as growth inhibition at 10 uM after 48 hrs by sulphorhodamine B assay; type: functional; conditions: NCI-H23, 48 h, read-out: GI; procedure, shortened: as §1
T47D = assay: Cytotoxicity against human T47D cells assessed as growth inhibition at 10 uM after 48 hrs by sulphorhodamine B assay; type: functional; conditions: read-out: GI; procedure, shortened: as §1
SF-295 = assay: Cytotoxicity against human SF295 cells assessed as growth inhibition at 10 uM after 48 hrs by sulphorhodamine B assay; type: functional; conditions: SF-295, 48 h, read-out: GI; procedure, shortened: as §1
A498 = assay: Cytotoxicity against human A498 cells assessed as growth inhibition at 10 uM after 48 hrs by sulphorhodamine B assay; type: functional; conditions: A498, 48 h, read-out: GI; procedure, shortened: as §1
RPMI-8226 = assay: Cytotoxicity against human RPMI8226 cells assessed as growth inhibition at 10 uM after 48 hrs by sulphorhodamine B assay; type: functional; conditions: RPMI-8226, 48 h, read-out: GI; procedure, shortened: as §1
M14 = assay: Cytotoxicity against human M14 cells assessed as growth inhibition at 10 uM after 48 hrs by sulphorhodamine B assay; type: functional; conditions: M14, 48 h, read-out: GI; procedure, shortened: as §1
DU-145 = assay: Cytotoxicity against human DU145 cells assessed as growth inhibition at 10 uM after 48 hrs by sulphorhodamine B assay; type: functional; conditions: DU-145, 48 h, read-out: GI; procedure, shortened: as §1
SK-MEL-2 = assay: Cytotoxicity against human SK-MEL-2 cells assessed as growth inhibition at 10 uM after 48 hrs by sulphorhodamine B assay; type: functional; conditions: SK-MEL-2, 48 h, read-out: GI; procedure, shortened: as §1
OVCAR-4 = assay: Cytotoxicity against human OVCAR4 cells assessed as growth inhibition at 10 uM after 48 hrs by sulphorhodamine B assay; type: functional; conditions: OVCAR-4, 48 h, read-out: GI; procedure, shortened: as §1
MDA-MB-468 = assay: Cytotoxicity against human MDA-MB-468 cells assessed as growth inhibition at 10 uM after 48 hrs by sulphorhodamine B assay; type: functional; conditions: MDA-MB-468, 48 h, read-out: GI; procedure, shortened: as §1
OVCAR-5 = assay: Cytotoxicity against human OVCAR5 cells assessed as growth inhibition at 10 uM after 48 hrs by sulphorhodamine B assay; type: functional; conditions: OVCAR-5, 48 h, read-out: GI; procedure, shortened: as §1
MDA-MB-435 = assay: Cytotoxicity against human MDA-MB-435 cells assessed as growth inhibition at 10 uM after 48 hrs by sulphorhodamine B assay; type: functional; conditions: MDA-MB-435, 48 h, read-out: GI; procedure, shortened: as §1
HOP-92 = assay: Cytotoxicity against human HOP92 cells assessed as growth inhibition at 10 uM after 48 hrs by sulphorhodamine B assay; type: functional; conditions: HOP-92, 48 h, read-out: GI; procedure, shortened: as §1
[2] = Displacement of methyl green from DNA (unknown origin) after 24 hrs
Procedure, shortened: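 DNA-methyl green complex was stirred in 0.05 M Tris-HCl pH 7.5 with 7.5 mmol MgSO4 at 37 °C for 24 h. Compound was dried down from EtOH in tubes and the DNA-methyl green solution added. A630 was read initially and after 24 h dark incubation at room temperature, corrected and normalized to untreated complex. IC50 is the concentration giving a 50% absorbance decrease; mean ± SD, n = 6.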

U-251 = assay: Cytotoxicity against human U251 cells assessed as growth inhibition at 10 uM after 48 hrs by sulphorhodamine B assay; type: functional; conditions: U-251, 48 h, read-out: GI; procedure, shortened: as §1
SK-OV-3 = assay: Cytotoxicity against human SKOV3 cells assessed as growth inhibition at 10 uM after 48 hrs by sulphorhodamine B assay; type: functional; conditions: SK-OV-3, 48 h, read-out: GI; procedure, shortened: as §1
SK-MEL-5 = assay: Cytotoxicity against human SK-MEL-5 cells assessed as growth inhibition at 10 uM after 48 hrs by sulphorhodamine B assay; type: functional; conditions: SK-MEL-5, 48 h, read-out: GI; procedure, shortened: as §1

SMILES	inhibition of growth at 10 µM (ACHN) [%]	inhibition of growth at 10 µM (MOLT-4) [%]	inhibition of growth at 10 µM (CAKI-1) [%]	inhibition of growth at 10 µM (UO-31) [%]	inhibition of growth at 10 µM (LOX IMVI) [%]	inhibition of growth at 10 µM (UACC-62) [%]	Activity [1]	inhibition of growth at 10 µM (K562) [%]	inhibition of growth at 10 µM (HCT-116) [%]	inhibition of growth at 10 µM (PC-3) [%]	inhibition of growth at 10 µM (A549) [%]	inhibition of growth at 10 µM (SNB-75) [%]	inhibition of growth at 10 µM (SNB-19) [%]	inhibition of growth at 10 µM (Hs-578T) [%]	inhibition of growth at 10 µM (IGROV-1) [%]	inhibition of growth at 10 µM (SF-268) [%]	inhibition of growth at 10 µM (NCI-H23) [%]	inhibition of growth at 10 µM (T47D) [%]	inhibition of growth at 10 µM (SF-295) [%]	inhibition of growth at 10 µM (A498) [%]	also measured
CC1CCCc2c1nc1nc(SCC(=O)c3ccccc3)nc(N)c1c2-c1ccc(Cl)cc1 (stereo unspecified)	29.3	44.6	11.8	63	14.6	70.8	Active	27.7	38.4	66.8	17.6	< 10	< 10	38.2	< 10	23.7	24.7	72.6	23.9	21.2	inhibition of growth at 10 µM (RPMI-8226): 69.2%; inhibition of growth at 10 µM (M14): 35%; inhibition of growth at 10 µM (DU-145): 17%; inhibition of growth at 10 µM (SK-MEL-2): 14.5%; inhibition of growth at 10 µM (OVCAR-4): 20%; inhibition of growth at 10 µM (MDA-MB-468): 22.9%; inhibition of growth at 10 µM (OVCAR-5): 10%; inhibition of growth at 10 µM (MDA-MB-435): 13%; inhibition of growth at 10 µM (HOP-92): 90%; IC50 [2]: 0.061 µg/mL (≈ 0.128 µM); inhibition of growth at 10 µM (U-251): 21.5%; inhibition of growth at 10 µM (SK-OV-3): < 10%; inhibition of growth at 10 µM (SK-MEL-5): 67%
CCSc1nc(N)c2c(-c3ccc(Cl)cc3)c3c(nc2n1)C(C)CCC3 (stereo unspecified)	30.8	32.5	< 10	59	< 10	21.8	Active	32.4	18.8	25.3	18.1	33	< 10	14.2	39	< 10	15.3	39.5	< 10	21.7	inhibition of growth at 10 µM (RPMI-8226): 33.8%; inhibition of growth at 10 µM (M14): < 10%; inhibition of growth at 10 µM (DU-145): < 10%; inhibition of growth at 10 µM (SK-MEL-2): < 10%; inhibition of growth at 10 µM (OVCAR-4): 26.8%; inhibition of growth at 10 µM (MDA-MB-468): 30.8%; inhibition of growth at 10 µM (OVCAR-5): 12.3%; inhibition of growth at 10 µM (MDA-MB-435): 14.5%; inhibition of growth at 10 µM (HOP-92): 35.2%; IC50 [2]: 0.127 µg/mL (≈ 0.33 µM); inhibition of growth at 10 µM (U-251): 13.6%; inhibition of growth at 10 µM (SK-OV-3): 15.2%; inhibition of growth at 10 µM (SK-MEL-5): < 10%
